How the values were obtained:
[1] = Tmax in wild-type mouse at 10 mg/kg, po; assay type: ADME, organism-based; parameters: dose 10 mg/kg, route oral; settings: in vivo
Method in brief: (§1)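 Fasted (3 h) FVB WT mice (n = 5) were given 10 mg/kg by gavage (10 ml/kg of 1 mg/ml, an ethanol stock diluted 10-fold in saline). Tail-vein plasma was collected from 0.25 to 6 h and measured by LC-MS/MS. Only the trapezoidal AUC0-6 was calculated. Cmax and Tmax were taken from the observed data.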

[2] = Ratio of drug uptake in brain to drug uptake in plasma in mdr1a/1b double knockout mouse at 1 mg/kg, iv after 180 mins by LC-MS/MS analysis; assay type: ADME, organism-based; parameters: dose 1 mg/kg, route intravenous
Method in brief: (§2)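 WT or Mdr1a/1b–/– mice (n = 4) received a single 1 mg/kg i.v. tail-vein bolus (5 ml/kg; 0.2 mg/ml in ethanol/saline). At 180 min, plasma, brain, liver and small intestinal contents were collected. Salinomycin was quantified by LC-MS/MS. Brain/plasma ratios were calculated. Wilcoxon rank sum test.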

[3] = Cmax in mdr1a/1b double knockout mouse at 1 mg/kg, po; assay type: ADME, organism-based; parameters: dose 1 mg/kg, route oral; settings: in vivo
Method in brief: (§3)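 Male FVB WT or Mdr1a/1b–/– mice (n = 5) were fasted 3 h. They received 1 mg/kg by gavage (10 ml/kg of 0.1 mg/ml, made as an ethanol stock diluted 100-fold in saline). Tail-vein plasma was sampled at 0.25, 0.5, 1, 2, 4 and 6 h and analysed by LC-MS/MS. Noncompartmental trapezoidal AUC0-6 and AUC(0-∞). Cmax and Tmax were taken from the observed data.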

[4] = Cmax in wild-type mouse at 10 mg/kg, po; assay type: ADME, organism-based; parameters: dose 10 mg/kg, route oral; settings: in vivo; method in brief: as §1
Mus musculus [5] = assay: Ratio of AUC (0 to infinity) in mdr1a/1b double knockout mouse to AUC (0 to infinity) in wild-type mouse at 1 mg/kg, po; assay type: ADME, organism-based; parameters: dose 1 mg/kg, route oral; settings: in vivo; method in brief: as §3
Mus musculus [6] = assay: Toxicity in mdr1a/1b double knockout mouse assessed as decrease in respiratory frequency at 10 mg/kg, po after 15 to 30 mins; assay type: organism-based; parameters: dose 10 mg/kg, route oral; settings: in vivo
Method in brief: (§4)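 Fasted (3 h) WT and Mdr1a/1b–/– mice (n = 5) received 10 mg/kg orally by gavage in ethanol/saline (10 ml/kg). They were observed 15 to 30 min after dosing for signs of poisoning, including limb paralysis and respiratory frequency.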

Plasma = assay: Ratio of drug uptake in plasma in mdr1a/1b double knockout mouse to drug uptake in plasma in wild-type mouse at 1 mg/kg, iv after 180 mins by LC-MS/MS analysis; assay type: ADME, organism-based; parameters: dose 1 mg/kg, route intravenous; settings: in vivo, 3 h; method in brief: as §2
Mus musculus [7] = assay: Toxicity in mdr1a/1b double knockout mouse assessed as paralyzed fore limb and hind limb at 10 mg/kg, po after 15 to 30 mins; assay type: organism-based, Hindlimb; parameters: dose 10 mg/kg, route oral; settings: in vivo; method in brief: as §4
Brain = assay: Ratio of drug uptake in brain in mdr1a/1b double knockout mouse to drug uptake in brain in wild-type mouse at 1 mg/kg, iv after 180 mins by LC-MS/MS analysis; assay type: ADME, organism-based; parameters: dose 1 mg/kg, route intravenous; settings: in vivo, 3 h; method in brief: as §2
Mus musculus [8] = assay: Toxicity in mdr1a/1b double knockout mouse at 1 mg/kg, po; assay type: organism-based; parameters: dose 1 mg/kg, route oral; settings: in vivo
Mus musculus [9] = assay: Ratio of Tmax in mdr1a/1b double knockout mouse to Tmax in wild-type mouse at 1 mg/kg, po; assay type: ADME, organism-based; parameters: dose 1 mg/kg, route oral; settings: in vivo; method in brief: as §3
[10] = AUC (0 to 6 hrs) in wild-type mouse at 1 mg/kg, po; assay type: ADME, organism-based; parameters: time < 6 hr, dose 1 mg/kg, route oral; settings: plasma; method in brief: as §3
[11] = AUC (0 to infinity) in wild-type mouse at 1 mg/kg, po; assay type: ADME, organism-based; parameters: time infinity, dose 1 mg/kg, route oral; settings: plasma; method in brief: as §3
[12] = Tmax in wild-type mouse at 1 mg/kg, po; assay type: ADME, organism-based; parameters: dose 1 mg/kg, route oral; settings: in vivo; method in brief: as §3
[13] = Tmax in mdr1a/1b double knockout mouse at 1 mg/kg, po; assay type: ADME, organism-based; parameters: dose 1 mg/kg, route oral; settings: in vivo; method in brief: as §3
[14] = AUC (0 to 6 hrs) in mdr1a/1b double knockout mouse at 1 mg/kg, po; assay type: ADME, organism-based; parameters: time < 6 hr, dose 1 mg/kg, route oral; settings: plasma; method in brief: as §3
[15] = AUC (0 to 6 hrs) in mdr1a/1b double knockout mouse at 1 mg/kg, iv; assay type: ADME, organism-based; parameters: time < 6 hr, dose 1 mg/kg, route intravenous; settings: plasma
Method in brief: (§5)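 Male FVB WT or Mdr1a/1b–/– mice (n = 5). Dosing solution was 10 mg/ml in absolute ethanol, diluted 50-fold with saline to 0.2 mg/ml, and given as a single i.v. tail-vein bolus of 1 mg/kg (5 ml/kg). Tail-vein plasma was sampled at 0.125–6 h and analysed by LC-MS/MS. Noncompartmental analysis with trapezoidal AUC0-6 and AUC(0-∞). CL = dose/AUC(0-∞). Wilcoxon rank sum test.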

[16] = Drug uptake in wild-type mouse liver at 1 mg/kg, iv after 180 mins by LC-MS/MS analysis; assay type: ADME, organism-based; parameters: dose 1 mg/kg, route intravenous; settings: read-out: Drug uptake; method in brief: as §2
Mus musculus [17] = assay: Ratio of AUC (0 to infinity) in mdr1a/1b double knockout mouse to AUC (0 to infinity) in wild-type mouse at 1 mg/kg, iv; assay type: ADME, organism-based; parameters: dose 1 mg/kg, route intravenous; settings: in vivo; method in brief: as §5
Mus musculus [18] = assay: Ratio of plasma clearance in mdr1a/1b double knockout mouse to plasma clearance in wild-type mouse at 1 mg/kg, iv; assay type: ADME, organism-based; parameters: dose 1 mg/kg, route intravenous; settings: in vivo; method in brief: as §5
[19] = Drug uptake in mdr1a/1b double knockout mouse small intestinal content at 1 mg/kg, iv after 180 mins by LC-MS/MS analysis; assay type: ADME, organism-based; parameters: dose 1 mg/kg, route intravenous; settings: read-out: Drug uptake; method in brief: as §2
[20] = AUC (0 to 6 hrs) in wild-type mouse at 1 mg/kg, iv; assay type: ADME, organism-based; parameters: time < 6 hr, dose 1 mg/kg, route intravenous; settings: plasma; method in brief: as §5
[21] = AUC (0 to infinity) in mdr1a/1b double knockout mouse at 1 mg/kg, po; assay type: ADME, organism-based; parameters: dose 1 mg/kg, route oral, time infinity; settings: plasma; method in brief: as §3
Mus musculus [22] = assay: Ratio of AUC (0 to 6 hrs) in mdr1a/1b double knockout mouse to AUC (0 to 6 hrs) in wild-type mouse at 1 mg/kg, IV; assay type: ADME, organism-based; parameters: dose 1 mg/kg, route intravenous; settings: in vivo; method in brief: as §5
[23] = Drug uptake in mdr1a/1b double knockout mouse liver at 1 mg/kg, iv after 180 mins by LC-MS/MS analysis; assay type: ADME, organism-based; parameters: dose 1 mg/kg, route intravenous; settings: read-out: Drug uptake; method in brief: as §2
[24] = Plasma clearance in mdr1a/1b double knockout mouse at 1 mg/kg, iv; assay type: ADME, organism-based; parameters: dose 1 mg/kg, route intravenous; method in brief: as §5
Mus musculus [25] = assay: Ratio of AUC (0 to 6 hrs) in mdr1a/1b double knockout mouse to AUC (0 to 6 hrs) in wild-type mouse at 1 mg/kg, po; assay type: ADME, organism-based; parameters: dose 1 mg/kg, route oral; settings: in vivo; method in brief: as §3
[26] = Drug uptake in wild-type mouse plasma at 1 mg/kg, iv after 180 mins by LC-MS/MS analysis; assay type: ADME, organism-based; parameters: dose 1 mg/kg, route intravenous; settings: read-out: Drug uptake; method in brief: as §2
[27] = Plasma clearance in wild-type mouse at 1 mg/kg, iv; assay type: ADME, organism-based; parameters: dose 1 mg/kg, route intravenous
[28] = Cmax in wild-type mouse at 1 mg/kg, po; assay type: ADME, organism-based; parameters: dose 1 mg/kg, route oral; settings: in vivo; method in brief: as §3
Mus musculus [29] = assay: Ratio of Cmax in mdr1a/1b double knockout mouse to Cmax in wild-type mouse at 1 mg/kg, po; assay type: ADME, organism-based; parameters: dose 1 mg/kg, route oral; settings: in vivo; method in brief: as §3
[30] = Drug uptake in mdr1a/1b double knockout mouse brain at 1 mg/kg, iv after 180 mins by LC-MS/MS analysis; assay type: ADME, organism-based; parameters: dose 1 mg/kg, route intravenous; settings: read-out: Drug uptake; method in brief: as §2
Mus musculus [31] = assay: Toxicity in wild-type mouse at 10 mg/kg, po after 15 to 30 mins; assay type: organism-based; parameters: dose 10 mg/kg, route oral; settings: in vivo; method in brief: as §4
Liver = assay: Ratio of drug uptake in liver in mdr1a/1b double knockout mouse to drug uptake in liver in wild-type mouse at 1 mg/kg, iv after 180 mins by LC-MS/MS analysis; assay type: ADME, organism-based; parameters: dose 1 mg/kg, route intravenous; settings: in vivo, 3 h; method in brief: as §2
[32] = Drug uptake in mdr1a/1b double knockout mouse plasma at 1 mg/kg, iv after 180 mins by LC-MS/MS analysis; assay type: ADME, organism-based; parameters: dose 1 mg/kg, route intravenous; settings: read-out: Drug uptake; method in brief: as §2
[33] = Ratio of drug uptake in small intestinal content in mdr1a/1b double knockout mouse to drug uptake in small intestinal content in wild-type mouse at 1 mg/kg, iv after 180 mins by LC-MS/MS analysis; assay type: ADME, organism-based; parameters: dose 1 mg/kg, route intravenous; settings: in vivo, 3 h; method in brief: as §2
[34] = AUC (0 to infinity) in wild-type mouse at 1 mg/kg, iv; assay type: ADME, organism-based; parameters: time infinity, dose 1 mg/kg, route intravenous; settings: plasma; method in brief: as §5
[35] = Drug uptake in wild-type mouse brain at 1 mg/kg, iv after 180 mins by LC-MS/MS analysis; assay type: ADME, organism-based; parameters: dose 1 mg/kg, route intravenous; settings: read-out: Drug uptake; method in brief: as §2
[36] = AUC (0 to infinity) in mdr1a/1b double knockout mouse at 1 mg/kg, iv; assay type: ADME, organism-based; parameters: time infinity, dose 1 mg/kg, route intravenous; settings: plasma; method in brief: as §5
[37] = AUC (0 to 6 hrs) in wild-type mouse at 10 mg/kg, po; assay type: ADME, organism-based; parameters: time < 6 hr, dose 10 mg/kg, route oral; settings: plasma; method in brief: as §1
[38] = Ratio of drug uptake in brain to drug uptake in plasma in wild-type mouse at 1 mg/kg, iv after 180 mins by LC-MS/MS analysis; assay type: ADME, organism-based; parameters: dose 1 mg/kg, route intravenous; method in brief: as §2
[39] = Drug uptake in wild-type mouse small intestinal content at 1 mg/kg, iv after 180 mins by LC-MS/MS analysis; assay type: ADME, organism-based; parameters: dose 1 mg/kg, route intravenous; settings: read-out: Drug uptake; method in brief: as §2

CC[C@@H](C(=O)[C@@H](C)[C@@H](O)[C@H](C)[C@@H]1O[C@@H]([C@@H](CC)C(=O)O)CC[C@@H]1C)[C@H]1O[C@]2(C=C[C@@H](O)[C@]3(CC[C@@](C)([C@H]4CC[C@](O)(CC)[C@H](C)O4)O3)O2)[C@H](C)C[C@@H]1C [SALINOMYCIN]
Tmax [1]: 0.5 h
Kp at 3 h [2]: 0.2
Cmax [3]: 0.041 µg/mL
Cmax [4]: 0.517 µg/mL
Ratio AUC (Mus musculus [5]): 3.1
Activity (Mus musculus [6]): Toxic
Ratio (Plasma): 3.7
Activity (Mus musculus [7]): Toxic
Ratio (Brain): 5.8
Activity (Mus musculus [8]): Non-toxic
Ratio (Mus musculus [9]): 1
AUC(0-t) at 6 h [10]: 0.0621 µg·h/mL
AUC(0-inf) [11]: 0.0802 µg·h/mL
Tmax [12]: 2 h
Tmax [13]: 2 h
AUC(0-t) at 6 h [14]: 0.196 µg·h/mL
AUC(0-t) at 6 h [15]: 2.37 µg·h/mL
concentration at 3 h [16]: 7400 ng/g
Ratio AUC (Mus musculus [17]): 2
Ratio (Mus musculus [18]): 0.5
concentration at 3 h [19]: 290 ng/g
AUC(0-t) at 6 h [20]: 1.31 µg·h/mL
AUC(0-inf) [21]: 0.251 µg·h/mL
Ratio AUC (Mus musculus [22]): 1.8
concentration at 3 h [23]: 6500 ng/g
clearance [24]: 0.37 L/h/kg
Ratio AUC (Mus musculus [25]): 3.2
concentration at 3 h [26]: 0.0725 µg/mL
clearance [27]: 0.82 L/h/kg
Cmax [28]: 0.0132 µg/mL
Ratio (Mus musculus [29]): 3.1
concentration at 3 h [30]: 53.2 ng/g
Activity (Mus musculus [31]): Non-toxic
Ratio (Liver): 0.9
concentration at 3 h [32]: 0.27 µg/mL
Ratio [33]: 1.4
AUC(0-inf) [34]: 1.37 µg·h/mL
concentration at 3 h [35]: 9.2 ng/g
AUC(0-inf) [36]: 2.81 µg·h/mL
AUC(0-t) at 6 h [37]: 2.13 µg·h/mL
Kp at 3 h [38]: 0.13
concentration at 3 h [39]: 210 ng/g

— ChEMBL document CHEMBL1255280, “P-glycoprotein limits oral availability, brain penetration, and toxicity of an anionic drug, the antibiotic salinomycin” (Antimicrob Agents Chemother, 2008)
